Only some compounds are listed: those with a hit (about 1.9% of all), similar ones and a draw of the others.
MT stabilizer = microtubule stabilization, imaging screen | HeLa tubulin immunostaining HCS, 24 h; share of cells brighter than vehicle mean+2SD | % tubulin-high responders, % at 10 µM | 200,000 compounds, 0.83% hits | AID 2205;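 active means plate Z-score above 3 for both tubulin-high and condensed-nucleus cell shares, with cell loss under 80%, at 10 µM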;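 further: anti alpha tubulin signal scored within the nucleus-defined area of each cell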
b-catenin transl = modulators of beta-catenin nuclear translocation; 190,000 compounds, 0.3% hits; nuclear translocation activity, % at 5 µM; HeLa beta-catenin nuclear translocation, immunofluorescence imaging;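 active means nuclear translocation activity above 50% at 5 µM, with a well cell count of 50 or more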;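 further: per-cell ratio of nuclear to cytoplasmic median beta-catenin stain intensity; plate controls were DMSO negative control for no effect and GSK-3 inhibitor IX positive control for full effect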
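Test system: human HeLa cell line; Doses: 5 µM primary, 0.02–20 µM confirmation; Incubation: 24 h compound exposure, 37°C; Detection: beta-catenin immunofluorescence imaging with DAPI; Read-out: beta-catenin nuclear/cytoplasmic ratio, % activation.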
Autophagy HCS = autophagy modulation, high-content screen; calls only at 10 µM (by protocol); 190,000 compounds, 0.98% hits; MEF GFP-LC3 puncta imaging; test concentration mostly 10 µM;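 active means percentage of spot-positive cells more than 3 SD above its plate mean, without a fluorescence outlier flag or 80% toxicity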;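 further: spot-positive cell cutoff set from DMSO-treated cells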
Insulin prom up = MIN6 insulin promoter up-regulation; MIN6 insulin promoter-GFP reporter, high-content imaging; active compounds read high; z-score at 5 µM; 190,000 compounds, 0.3% hits; AID 1625;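 active means z-score above 3 at 5 µM with at least 500 cells counted in the well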
Numbers without * were called inactive; i = inactive; ? = inconclusive; . = no result given; + = active, no number.

SMILES	MT stabilizer	b-catenin transl	Autophagy HCS	Insulin prom up
CCN(C(=O)c1cc2cc(OC)ccc2oc1=O)c1cccc(C)c1	1	-16	i	.
O=c1[nH]c(SCc2n[nH]c(=S)n2-c2ccccc2)nc2sc3c(c12)CCC3	2	.	i	-0.46
Nc1ccccc1-c1nnn(CC(=O)N2CCCc3ccccc32)n1	3	-2	+	.
Cc1cc(C)cc(N(CCC(=O)Nc2nnc(C3CC3)s2)S(=O)(=O)c2ccc(Cl)cc2)c1	19*	-2	i	.
CCOC(=O)C1(Cc2ccccc2)CCN(Cc2cn[nH]c2-c2ccccc2)CC1	1	0	i	.
COc1ccc(CCn2c(C3CCCCC3)nc3c(c(=O)c4ccccc4n3C)c2=O)cc1	.	51*	.	-3.4
CCOc1ccc(-c2nn(-c3ccccc3)cc2/C=C2\SC(=S)N(Cc3ccco3)C2=O)cc1	7	-2	i	-0.07
CC(=O)N1CCc2c(sc(NC(=O)c3ccc4c(c3)OCCO4)c2C#N)C1	34*	57*	i	-0.06
Cc1nn2c(COc3ccc(NC(=O)c4ccccc4Cl)cc3)nnc2c2ccccc12	18*	-1	i	-0.19
O=C(CSc1ccc(-c2ccccc2)nn1)c1cccs1	3	-4	+	0.67
Cc1ccc2nc(/C(C#N)=C/c3ccc(-c4cccc([N+](=O)[O-])c4)o3)[nH]c2c1	3	-1	+	0.83
COc1cc(NC(=S)NCCN2CCOCC2)cc(OC)c1	5	-1	+	-0.67
COC(=O)c1c(C)[nH]c(-c2csc(N)n2)c1C	13*	0	i	2.5
O=C(N/N=C/c1cn(-c2ccccc2)nc1-c1ccc(F)cc1)c1ccc2c(c1)OCO2	16*	1	i	-0.44
NCC12CC3CC(C1)CC(CN)(C3)C2	5	-4	i	3.1*
CCOc1ccc(-c2nnc3n2N=C(c2ccc(OC)cc2)CS3)cc1	5	1	i	0.63
CCCN1C(=O)/C(=C/c2ccc(N3CCCC3)c(C)c2)NC1=S	2	.	+	.
Cc1c(C(=O)NCc2ccccn2)sc2nc(-c3ccc(F)cc3)cn12	3	.	i	-0.64
COc1ccc(C(=O)c2ccccc2)cc1	1	?	i	0.03
CCCOC(=O)CCCCCCCCC(O)CN1CCCCC1 (stereo not drawn)	3	2	i	1.5
CCOC(=O)c1[nH]c2ccc(Br)cc2c1NC(=O)CCN1CCCC(C)(C)C1	3	-3	i	-0.67
CC1CCN(S(=O)(=O)c2ccc3c(c2)c(=O)c(C(=O)NCc2ccccc2Cl)cn3C)CC1	2	2	i	-0.47
CCN1CC=C2C(C#N)=C(N)C(C#N)(C#N)C(CCc3ccccc3)C2C1 (stereo not drawn)	6	-7	+	.
CCn1ncc(/C=N\NC(=O)c2cc(-c3ccc(C)cc3C)nc3ccccc23)c1C	44*	-3	i	0.27
O=C(c1cc(-c2cccnc2)nc2ccccc12)N1CCCc2ccccc21	14*	-3	i	0.64
SMILES	MT stabilizer	b-catenin transl	Autophagy HCS	Insulin prom up
COc1ccccc1-n1cnnc1SCC(=O)Nc1cc(C)on1	17*	1	i	.
Cc1cc(C)n(-c2nc3ccccc3c(=O)n2OCC(=O)OCc2ccccc2)n1	2	-2	+	-1.1
COc1ccc2c(C=O)cn(C)c2c1	1	0	+	-0.25
CS(=O)Cc1cc(Sc2ccccc2)nc(-c2ccncc2)n1 (stereo not drawn)	4	0	i	0.11
COc1cc2c(cc1C1NC(=S)NC(C)=C1C(=O)N(C)C)CCCC2 (stereo not drawn)	2	.	i	0.1
COc1ccc2[nH]c3c(=O)n(Cc4ccncc4)cnc3c2c1	.	2	.	-0.42
COc1ccc2[nH]cc(C=O)c2c1	2	-2	i	0.79
CC1CCN(c2nc3c(c(=O)n(C)c(=O)n3C)n2CCSc2nc3ccccc3s2)CC1	3	0	i	-0.31
CN(C)CCCNC1=CC(=O)CC(c2ccccc2)C1 (stereo not drawn)	2	0	i	-0.4
COc1cc(NC(=S)NC(=O)c2ccccc2F)ccc1NC(=O)c1ccco1	15*	0	i	-0.76
CC(=O)N1CCc2cc(S(=O)(=O)N3c4ccccc4CC3C)ccc21 (stereo not drawn)	1	-1	+	-0.36
Cc1ccc(-c2nn3c(C)nnc3c3ccccc23)cc1S(=O)(=O)N1CCN(CCO)CC1	2	-1	+	-0.92
CCOC(=O)C1CCN(C(=O)c2ccc(CNS(=O)(=O)c3ccc(OC)cc3)cc2)CC1	3	0	+	-0.24
COCC(C)OC(=O)c1c(N)n(-c2ccc(OC)c(OC)c2)c2nc3ccccc3nc12 (stereo not drawn)	.	0	.	-0.31

Source: PubChem BioAssay (several laboratories)
